According to ChEMBL document CHEMBL4371006, “Discovery of N-[4-(Quinolin-4-yloxy)phenyl]benzenesulfonamides as Novel AXL Kinase Inhibitors” (J Med Chem, 2018):

Tests used:
[1] = molecular target: T1, Tyrosine-protein kinase receptor UFO (Homo sapiens, UniProt P30530); assay: Binding affinity to AXL in SILAC-labeled human MDA-MB-231 cells lysate by mass spectrometry based kinAffinity assay; type: subcellular
T1 sequence (P30530 whole entry): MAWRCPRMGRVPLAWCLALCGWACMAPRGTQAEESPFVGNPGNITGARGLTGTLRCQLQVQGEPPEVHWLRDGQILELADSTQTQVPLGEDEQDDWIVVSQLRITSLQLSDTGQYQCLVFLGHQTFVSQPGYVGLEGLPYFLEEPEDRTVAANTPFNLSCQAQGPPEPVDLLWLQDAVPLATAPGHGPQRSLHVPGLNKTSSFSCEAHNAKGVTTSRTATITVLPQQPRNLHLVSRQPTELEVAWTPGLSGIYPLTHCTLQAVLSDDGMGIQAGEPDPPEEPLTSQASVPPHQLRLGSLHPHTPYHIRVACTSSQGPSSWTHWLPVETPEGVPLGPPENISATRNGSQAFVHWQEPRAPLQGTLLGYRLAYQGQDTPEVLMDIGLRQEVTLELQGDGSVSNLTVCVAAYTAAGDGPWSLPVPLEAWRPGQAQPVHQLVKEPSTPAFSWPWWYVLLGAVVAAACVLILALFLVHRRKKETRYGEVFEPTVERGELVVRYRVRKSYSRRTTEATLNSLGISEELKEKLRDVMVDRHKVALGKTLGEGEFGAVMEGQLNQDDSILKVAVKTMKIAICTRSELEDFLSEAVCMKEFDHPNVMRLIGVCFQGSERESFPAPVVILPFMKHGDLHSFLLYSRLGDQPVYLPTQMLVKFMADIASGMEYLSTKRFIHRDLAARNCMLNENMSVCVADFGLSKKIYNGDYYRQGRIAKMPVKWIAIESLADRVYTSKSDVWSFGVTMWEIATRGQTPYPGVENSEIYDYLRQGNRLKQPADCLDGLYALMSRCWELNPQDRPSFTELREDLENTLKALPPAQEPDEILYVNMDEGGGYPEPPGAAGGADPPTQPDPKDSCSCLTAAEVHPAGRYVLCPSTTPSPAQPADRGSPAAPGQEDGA
Summary of the method: (§1)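 Chemical proteomics: MDA-MB-231 lysate bound to matrix of immobilized broad kinase inhibitors at several densities (BC50), then competed with increasing free compound (CC50); proteins quantified by mass spectrometry, Kd via Cheng-Prusoff. Two competition formats run in parallel to check equilibrium.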

Activin receptor type-1 = Activin receptor type-1 (Homo sapiens, UniProt Q04771); assay: Binding affinity to ACVR1 in SILAC-labeled human MDA-MB-231 cells lysate by mass spectrometry based kinAffinity assay; type: subcellular; summary of the method: as §1
[2] = molecular target: Serine/threonine-protein kinase PLK4 (Homo sapiens, UniProt O00444); assay: Binding affinity to PLK4 in SILAC-labeled human MDA-MB-231 cells lysate by mass spectrometry based kinAffinity assay; type: subcellular
Summary of the method: (§2)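 MDA-MB-231 lysate applied to KinAffinity matrix of immobilized broadband kinase inhibitors at graded densities to obtain BC50 per target. Competition then run with increasing free compound to give CC50; Kd derived by Cheng-Prusoff. Two competition experiments in parallel to check equilibrium, one with lysate pre-incubated with compound before adding matrix. Quantitation by mass spectrometry.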

[3] = molecular target: Tyrosine-protein kinase ABL2 (Homo sapiens, UniProt P42684); assay: Binding affinity to ABL2 in SILAC-labeled human MDA-MB-231 cells lysate by mass spectrometry based kinAffinity assay; type: subcellular; summary of the method: as §1
LIM domain kinase 1 = LIM domain kinase 1 (Homo sapiens, UniProt P53667); assay: Binding affinity to LIMK1 in SILAC-labeled human MDA-MB-231 cells lysate by mass spectrometry based kinAffinity assay; type: subcellular; summary of the method: as §1
[4] = molecular target: Tyrosine-protein kinase Yes (Homo sapiens, UniProt P07947); assay: Binding affinity to YES in SILAC-labeled human MDA-MB-231 cells lysate by mass spectrometry based kinAffinity assay; type: subcellular; summary of the method: as §2
[5] = molecular target: Tyrosine-protein kinase CSK (Homo sapiens, UniProt P41240); assay: Binding affinity to CSK in SILAC-labeled human MDA-MB-231 cells lysate by mass spectrometry based kinAffinity assay; type: subcellular; summary of the method: as §1
[6] = molecular target: Serine/threonine-protein kinase 4 (Homo sapiens, UniProt Q13043); assay: Binding affinity to MST1 in SILAC-labeled human MDA-MB-231 cells lysate by mass spectrometry based kinAffinity assay; type: subcellular; summary of the method: as §2
[7] = molecular target: Ribosomal protein S6 kinase alpha-1 (Homo sapiens, UniProt Q15418); assay: Binding affinity to RPS6KA1 in SILAC-labeled human MDA-MB-231 cells lysate by mass spectrometry based kinAffinity assay; type: subcellular; summary of the method: as §2
[8] = molecular target: MAP/microtubule affinity-regulating kinase 3 (Homo sapiens, UniProt P27448); assay: Binding affinity to MARK3 in SILAC-labeled human MDA-MB-231 cells lysate by mass spectrometry based kinAffinity assay; type: subcellular; summary of the method: as §1
[9] = molecular target: Serine/threonine-protein kinase Nek1 (Homo sapiens, UniProt Q96PY6); assay: Binding affinity to NEK1 in SILAC-labeled human MDA-MB-231 cells lysate by mass spectrometry based kinAffinity assay; type: subcellular; summary of the method: as §2
[10] = Permeability of the compound in 0.025 M phosphate buffer at pH 7.4 assessed drug flux level after 5 hrs by PAMPA; type: ADME; settings: pH 7.4, 5 h
Summary of the method: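 PAMPA: donor at 0.5 mM in pH 7.4 0.025 M phosphate buffer, diluted from 1 mM DMSO stock. Filters are coated with 1% phosphatidylcholine in dodecane, and the acceptor is 50% DMSO in phosphate buffer. Incubated 5 h at room temperature with gentle shaking. Donor and acceptor are analyzed by HPLC-UV to calculate Papp. Three plates were run on different days.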

[11] = Apparent permeability from apical to basolateral side in human Caco2 cells at 10 uM after 2 hrs by LC-MS/MS analysis; type: ADME, cell-based; settings: Caco-2
Summary of the method: (§3)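 Caco-2 cells differentiated three weeks in 96-well format, monolayer integrity checked by Lucifer yellow transport. Compound at 10 µM for 2 h; apical buffer HBSS/10 mM HEPES/glucose pH 6.5 with 100 µM Lucifer yellow, basolateral buffer pH 7.4. Papp = (dQ/dt)/C0A; efflux ratio Papp(B→A)/Papp(A→B).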

[12] = Apparent permeability from basolateral to apical side in human Caco2 cells at 10 uM after 2 hrs by LC-MS/MS analysis; type: ADME, cell-based; settings: Caco-2; summary of the method: as §3
[13] = Intrinsic clearance in mouse liver microsomes at 5 uM after 60 mins in presence of NADPH by LC-MS/MS analysis; type: ADME, Microsome; settings: read-out: CLH
Summary of the method: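 Compound at 5 µM with 1 mg/mL human or mouse liver microsomes plus an NADPH-regenerating system, in 100 mM potassium phosphate at 37°C. Reactions were stopped with acetonitrile at sampling times. Percent remaining versus time 0 was measured by HPLC, in duplicate.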

[14] = Stability in mouse plasma assessed as parent compound remaining; type: ADME, cell-free
[15] = Initial plasma concentration in mouse at 1 to 2 mg/kg, iv by LC/MS/MS analysis; type: ADME, organism-based
Summary of the method: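 Male ICR mice (n = 3) dosed iv via the tail vein at 2 or 1 mg/kg in 30% PEG400 and 5% ethanol in water. Jugular blood was collected into heparin and the plasma separated. Plasma levels were measured by LC/MS/MS after acetonitrile precipitation, and parameters were derived by noncompartmental software.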

Chain of LIM domain kinase 1 (P53667 whole entry, the tested form may be a part): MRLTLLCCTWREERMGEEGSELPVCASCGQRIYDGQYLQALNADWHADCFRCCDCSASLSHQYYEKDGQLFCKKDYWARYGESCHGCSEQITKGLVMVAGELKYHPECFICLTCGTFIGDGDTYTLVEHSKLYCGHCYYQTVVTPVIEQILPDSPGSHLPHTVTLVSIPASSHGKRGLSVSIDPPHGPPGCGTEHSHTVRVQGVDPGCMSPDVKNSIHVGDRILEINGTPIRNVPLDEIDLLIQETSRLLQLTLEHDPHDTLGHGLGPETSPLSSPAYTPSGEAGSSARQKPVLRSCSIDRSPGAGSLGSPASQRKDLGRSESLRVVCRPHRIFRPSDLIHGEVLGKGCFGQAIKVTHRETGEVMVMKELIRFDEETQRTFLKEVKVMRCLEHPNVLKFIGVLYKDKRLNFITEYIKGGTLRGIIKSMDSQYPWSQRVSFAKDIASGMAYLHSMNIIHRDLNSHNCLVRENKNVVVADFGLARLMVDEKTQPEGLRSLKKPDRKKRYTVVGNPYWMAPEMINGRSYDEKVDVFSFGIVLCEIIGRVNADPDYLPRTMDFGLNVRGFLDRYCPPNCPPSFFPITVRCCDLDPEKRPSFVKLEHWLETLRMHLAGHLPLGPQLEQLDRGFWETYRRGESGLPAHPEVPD
Chain of Tyrosine-protein kinase ABL2 (P42684 whole entry, the tested form may be a part): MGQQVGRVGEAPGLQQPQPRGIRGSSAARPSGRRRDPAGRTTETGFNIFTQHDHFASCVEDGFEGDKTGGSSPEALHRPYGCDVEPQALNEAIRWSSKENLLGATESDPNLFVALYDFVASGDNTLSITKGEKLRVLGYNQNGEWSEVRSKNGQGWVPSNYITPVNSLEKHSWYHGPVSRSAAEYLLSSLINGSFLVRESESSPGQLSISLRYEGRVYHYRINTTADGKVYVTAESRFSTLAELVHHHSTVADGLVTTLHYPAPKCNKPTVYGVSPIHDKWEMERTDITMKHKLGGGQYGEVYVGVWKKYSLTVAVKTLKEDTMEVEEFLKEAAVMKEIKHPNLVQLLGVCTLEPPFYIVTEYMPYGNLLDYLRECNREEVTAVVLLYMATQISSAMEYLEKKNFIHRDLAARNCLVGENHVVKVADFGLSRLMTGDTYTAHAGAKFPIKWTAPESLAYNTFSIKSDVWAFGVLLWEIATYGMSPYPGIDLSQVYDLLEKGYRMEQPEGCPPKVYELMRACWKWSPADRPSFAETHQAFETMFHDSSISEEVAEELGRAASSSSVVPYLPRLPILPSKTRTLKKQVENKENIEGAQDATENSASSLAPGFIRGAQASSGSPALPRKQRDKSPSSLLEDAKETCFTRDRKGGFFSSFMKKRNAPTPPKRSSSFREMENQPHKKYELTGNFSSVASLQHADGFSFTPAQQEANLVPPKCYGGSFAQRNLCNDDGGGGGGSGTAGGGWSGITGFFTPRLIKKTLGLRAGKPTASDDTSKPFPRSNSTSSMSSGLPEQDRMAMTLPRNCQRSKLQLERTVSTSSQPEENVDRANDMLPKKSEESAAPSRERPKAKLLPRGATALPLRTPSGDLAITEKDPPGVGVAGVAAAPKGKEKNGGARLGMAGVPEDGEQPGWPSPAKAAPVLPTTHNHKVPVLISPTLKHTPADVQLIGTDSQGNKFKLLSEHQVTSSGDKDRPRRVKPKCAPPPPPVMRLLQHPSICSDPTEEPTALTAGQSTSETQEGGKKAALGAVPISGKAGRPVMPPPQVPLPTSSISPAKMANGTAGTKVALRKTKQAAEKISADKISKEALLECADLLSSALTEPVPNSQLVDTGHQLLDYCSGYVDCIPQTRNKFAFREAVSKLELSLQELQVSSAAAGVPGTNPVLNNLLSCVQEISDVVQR
Chain of Serine/threonine-protein kinase PLK4 (O00444 whole entry): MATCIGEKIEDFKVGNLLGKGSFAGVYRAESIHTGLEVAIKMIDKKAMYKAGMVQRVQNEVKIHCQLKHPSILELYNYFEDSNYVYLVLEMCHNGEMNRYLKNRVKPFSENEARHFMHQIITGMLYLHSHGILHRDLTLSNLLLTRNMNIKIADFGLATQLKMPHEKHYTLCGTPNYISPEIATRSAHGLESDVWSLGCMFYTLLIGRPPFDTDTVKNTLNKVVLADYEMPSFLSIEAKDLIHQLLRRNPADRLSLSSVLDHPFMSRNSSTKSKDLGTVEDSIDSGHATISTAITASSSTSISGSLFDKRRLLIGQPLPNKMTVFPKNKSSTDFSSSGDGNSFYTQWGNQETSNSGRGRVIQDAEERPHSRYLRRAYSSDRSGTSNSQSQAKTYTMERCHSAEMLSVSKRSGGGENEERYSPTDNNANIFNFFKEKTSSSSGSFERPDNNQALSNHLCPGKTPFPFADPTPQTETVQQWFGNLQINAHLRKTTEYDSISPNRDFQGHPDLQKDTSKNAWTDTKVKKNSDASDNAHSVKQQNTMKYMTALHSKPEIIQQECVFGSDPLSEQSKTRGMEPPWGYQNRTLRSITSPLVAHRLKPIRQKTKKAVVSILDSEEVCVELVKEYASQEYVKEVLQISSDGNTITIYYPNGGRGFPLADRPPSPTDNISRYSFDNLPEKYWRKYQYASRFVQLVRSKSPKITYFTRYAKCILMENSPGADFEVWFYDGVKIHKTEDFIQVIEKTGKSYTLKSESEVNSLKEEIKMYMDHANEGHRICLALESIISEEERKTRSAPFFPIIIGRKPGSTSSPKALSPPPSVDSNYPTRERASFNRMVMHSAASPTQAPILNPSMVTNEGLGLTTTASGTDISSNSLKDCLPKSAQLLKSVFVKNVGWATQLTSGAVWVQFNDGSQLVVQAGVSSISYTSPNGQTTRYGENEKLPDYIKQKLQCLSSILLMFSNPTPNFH
Chain of Tyrosine-protein kinase CSK (P41240 whole entry): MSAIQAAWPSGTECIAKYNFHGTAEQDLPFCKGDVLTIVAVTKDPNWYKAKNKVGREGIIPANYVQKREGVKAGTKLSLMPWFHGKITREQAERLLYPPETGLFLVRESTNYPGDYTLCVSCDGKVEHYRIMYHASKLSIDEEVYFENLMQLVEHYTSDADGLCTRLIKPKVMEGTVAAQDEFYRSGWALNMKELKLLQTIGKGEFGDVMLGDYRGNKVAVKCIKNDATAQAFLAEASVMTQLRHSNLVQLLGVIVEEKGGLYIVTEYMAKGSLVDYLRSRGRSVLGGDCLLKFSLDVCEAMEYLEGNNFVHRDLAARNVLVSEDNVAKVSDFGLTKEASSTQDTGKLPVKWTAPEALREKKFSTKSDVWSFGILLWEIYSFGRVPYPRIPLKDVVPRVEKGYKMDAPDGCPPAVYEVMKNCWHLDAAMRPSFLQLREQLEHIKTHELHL
Chain of Ribosomal protein S6 kinase alpha-1 (Q15418 whole entry): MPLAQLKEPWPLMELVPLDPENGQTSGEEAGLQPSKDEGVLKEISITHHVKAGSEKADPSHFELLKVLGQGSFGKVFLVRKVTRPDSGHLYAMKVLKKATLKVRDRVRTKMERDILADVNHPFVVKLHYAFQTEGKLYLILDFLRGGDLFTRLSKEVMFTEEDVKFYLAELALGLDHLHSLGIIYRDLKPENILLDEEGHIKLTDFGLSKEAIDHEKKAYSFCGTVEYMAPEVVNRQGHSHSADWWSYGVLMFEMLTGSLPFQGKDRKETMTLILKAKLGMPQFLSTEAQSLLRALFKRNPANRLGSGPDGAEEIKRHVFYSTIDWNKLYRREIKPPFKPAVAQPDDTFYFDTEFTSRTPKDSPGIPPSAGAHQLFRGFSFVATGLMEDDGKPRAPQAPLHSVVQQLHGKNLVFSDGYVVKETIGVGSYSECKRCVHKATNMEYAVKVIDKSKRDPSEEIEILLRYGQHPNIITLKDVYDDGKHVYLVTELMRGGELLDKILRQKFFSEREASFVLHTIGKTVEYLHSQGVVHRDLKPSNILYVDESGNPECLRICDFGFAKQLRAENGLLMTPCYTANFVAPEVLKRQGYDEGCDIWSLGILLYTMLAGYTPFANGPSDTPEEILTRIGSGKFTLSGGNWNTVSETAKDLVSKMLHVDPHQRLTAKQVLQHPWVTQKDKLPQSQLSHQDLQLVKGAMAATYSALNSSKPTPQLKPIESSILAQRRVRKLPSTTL
Chain of MAP/microtubule affinity-regulating kinase 3 (P27448 whole entry): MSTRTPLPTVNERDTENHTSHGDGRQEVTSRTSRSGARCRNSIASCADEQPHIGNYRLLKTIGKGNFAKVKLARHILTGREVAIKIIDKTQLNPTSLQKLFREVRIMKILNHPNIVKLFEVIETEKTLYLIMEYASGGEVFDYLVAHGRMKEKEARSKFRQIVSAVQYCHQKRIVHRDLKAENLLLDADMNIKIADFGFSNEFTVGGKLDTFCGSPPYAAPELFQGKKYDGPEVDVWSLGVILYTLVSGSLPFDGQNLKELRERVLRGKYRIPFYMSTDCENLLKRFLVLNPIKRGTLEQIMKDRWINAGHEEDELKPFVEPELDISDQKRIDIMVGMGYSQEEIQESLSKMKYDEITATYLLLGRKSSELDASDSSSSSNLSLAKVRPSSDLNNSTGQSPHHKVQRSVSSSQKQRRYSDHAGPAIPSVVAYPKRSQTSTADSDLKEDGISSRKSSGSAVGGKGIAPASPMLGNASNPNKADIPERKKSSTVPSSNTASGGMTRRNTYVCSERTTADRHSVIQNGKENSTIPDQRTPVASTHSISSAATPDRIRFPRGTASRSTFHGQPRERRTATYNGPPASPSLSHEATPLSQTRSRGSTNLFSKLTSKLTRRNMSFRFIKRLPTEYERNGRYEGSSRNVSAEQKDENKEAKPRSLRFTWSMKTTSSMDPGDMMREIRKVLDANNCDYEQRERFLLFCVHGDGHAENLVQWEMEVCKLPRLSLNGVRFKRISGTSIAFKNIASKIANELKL

COc1cc2c(Oc3ccc(NS(=O)(=O)c4c(F)cccc4F)cc3F)ccnc2cc1OCCCN1CCN(C)CC1
Kd(free) [1]: 6 nM
Kd(free) (Activin receptor type-1): > 70 nM
Kd(free) [2]: 48 nM
Kd(free) [3]: 16 nM
Kd(free) (LIM domain kinase 1): 93 nM
Kd(free) [4]: 40 nM
Kd(free) [5]: 30 nM
Kd(free) [6]: 2080 nM
Kd(free) [7]: 5474 nM
Kd(free) [8]: 5622 nM
Kd(free) [9]: 5043 nM

COc1cc2c(Oc3ccc(NS(=O)(=O)c4cc(F)ccc4F)cc3F)ccnc2cc1OCCCN1CCCC(C)C1 (centres undefined)
permeability [10]: 46.1%
Papp A→B at 2 h, 10 µM [11]: 2.4 ×10⁻⁶ cm/s
Papp B→A at 2 h, 10 µM [12]: 14.6 ×10⁻⁶ cm/s
microsomal CLint at 5 µM [13]: 19.1 µL/min/mg
Stability [14]: 98.8%
C0 [15]: 216 ng/mL

COc1cc2c(Oc3ccc(NS(=O)(=O)c4cc(F)ccc4F)cc3F)ccnc2cc1OCCCN1CCN(C)CC1
Kd(free) [1]: 15 nM
Kd(free) (Activin receptor type-1): 52 nM
Kd(free) [2]: 53 nM
Kd(free) [3]: 71 nM
Kd(free) (LIM domain kinase 1): 130 nM
Kd(free) [4]: 178 nM
Kd(free) [5]: 270 nM
Kd(free) [6]: 2433 nM
Kd(free) [7]: 3152 nM
Kd(free) [8]: 3854 nM
Kd(free) [9]: 5146 nM
permeability [10]: 24.3%
Papp A→B at 2 h, 10 µM [11]: 7.4 ×10⁻⁶ cm/s
Papp B→A at 2 h, 10 µM [12]: 17 ×10⁻⁶ cm/s
microsomal CLint at 5 µM [13]: 143 µL/min/mg
Stability [14]: 108%
C0 [15]: 310 ng/mL
